In test [1] the target is T1, Retinoic acid receptor RXR-gamma (Homo sapiens) (UniProt P48443).
T1 sequence (whole entry): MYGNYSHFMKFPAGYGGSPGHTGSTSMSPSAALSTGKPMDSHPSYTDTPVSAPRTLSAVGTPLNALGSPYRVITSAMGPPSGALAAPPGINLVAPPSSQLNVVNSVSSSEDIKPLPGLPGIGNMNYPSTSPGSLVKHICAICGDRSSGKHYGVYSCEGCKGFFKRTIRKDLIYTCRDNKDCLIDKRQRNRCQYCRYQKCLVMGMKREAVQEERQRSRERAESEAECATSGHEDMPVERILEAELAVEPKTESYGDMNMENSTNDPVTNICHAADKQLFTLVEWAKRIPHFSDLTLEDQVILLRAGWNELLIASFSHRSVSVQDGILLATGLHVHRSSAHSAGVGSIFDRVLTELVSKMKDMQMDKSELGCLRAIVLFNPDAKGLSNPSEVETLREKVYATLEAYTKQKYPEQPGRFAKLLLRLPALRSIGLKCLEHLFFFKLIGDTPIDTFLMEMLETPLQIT
Kind of test: Antagonist activity against RXRgamma ligand binding domain (unknown origin) expressed in human HEK293T cells assessed as inhibition of 9-cis-RA-induced receptor transactivation at 2 and 10 uM after 18 hrs by luciferase reporter gene based mammalian one-hybrid assay. It is filed as cell-based. Particulars: HEK-293T.

The target in test [2] is T2, Glucocorticoid receptor (Homo sapiens) (UniProt P04150).
T2 sequence (whole entry): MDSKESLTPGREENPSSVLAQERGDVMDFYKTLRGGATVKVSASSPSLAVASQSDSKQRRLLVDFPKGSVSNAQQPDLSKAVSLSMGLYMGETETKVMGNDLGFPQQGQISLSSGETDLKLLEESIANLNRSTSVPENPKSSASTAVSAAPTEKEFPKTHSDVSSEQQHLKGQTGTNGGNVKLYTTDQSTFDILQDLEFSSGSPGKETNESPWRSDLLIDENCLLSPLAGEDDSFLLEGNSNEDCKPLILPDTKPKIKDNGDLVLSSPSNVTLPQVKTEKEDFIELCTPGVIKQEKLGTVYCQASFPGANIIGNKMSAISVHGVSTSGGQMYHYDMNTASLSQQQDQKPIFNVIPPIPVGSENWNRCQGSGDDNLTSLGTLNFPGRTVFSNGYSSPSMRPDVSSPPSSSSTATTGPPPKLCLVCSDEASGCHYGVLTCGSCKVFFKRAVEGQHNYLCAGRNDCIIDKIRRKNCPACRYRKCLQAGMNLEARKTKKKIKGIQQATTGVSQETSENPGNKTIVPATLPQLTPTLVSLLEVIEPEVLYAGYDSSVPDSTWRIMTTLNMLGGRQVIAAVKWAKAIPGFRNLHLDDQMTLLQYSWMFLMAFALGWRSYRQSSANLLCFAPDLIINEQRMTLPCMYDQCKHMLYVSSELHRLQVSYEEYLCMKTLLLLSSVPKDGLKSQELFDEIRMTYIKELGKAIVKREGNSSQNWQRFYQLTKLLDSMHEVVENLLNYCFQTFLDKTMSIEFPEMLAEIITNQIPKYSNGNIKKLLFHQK
Kind of test: Antagonist activity against GRalpha ligand binding domain (unknown origin) expressed in human MCF7 cells assessed as inhibition of dexamethasone-induced receptor transactivation at 10 uM after 18 hrs by luciferase reporter gene based mammalian one-hybrid assay. It is filed as cell-based. (Reporter assays use an easily measured gene product as a stand-in for the process of interest.)

For test [3], the target named is T3, Retinoic acid receptor RXR-beta (Homo sapiens) (UniProt P28702).
T3 sequence (whole entry): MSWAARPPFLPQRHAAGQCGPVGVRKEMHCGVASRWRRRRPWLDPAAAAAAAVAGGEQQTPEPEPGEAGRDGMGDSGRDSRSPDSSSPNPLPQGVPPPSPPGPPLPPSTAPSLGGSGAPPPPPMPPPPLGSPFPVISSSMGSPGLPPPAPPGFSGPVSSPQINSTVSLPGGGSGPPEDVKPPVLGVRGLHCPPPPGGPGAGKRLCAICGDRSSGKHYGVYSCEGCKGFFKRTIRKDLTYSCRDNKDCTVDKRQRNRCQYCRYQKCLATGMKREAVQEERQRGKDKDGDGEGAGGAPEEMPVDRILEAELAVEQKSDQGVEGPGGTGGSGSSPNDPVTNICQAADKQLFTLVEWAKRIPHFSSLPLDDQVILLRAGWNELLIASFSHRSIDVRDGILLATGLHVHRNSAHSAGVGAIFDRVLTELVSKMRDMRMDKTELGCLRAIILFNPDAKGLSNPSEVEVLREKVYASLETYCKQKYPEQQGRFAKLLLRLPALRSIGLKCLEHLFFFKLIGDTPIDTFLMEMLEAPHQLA
Kind of test: Antagonist activity against RXRbeta ligand binding domain (unknown origin) expressed in human HEK293T cells assessed as inhibition of 9-cis-RA-induced receptor transactivation at 2 and 10 uM after 18 hrs by luciferase reporter gene based mammalian one-hybrid assay. It is filed as cell-based. Particulars: HEK-293T.

Test [4] addresses T4, Retinoic acid receptor RXR-alpha (Homo sapiens) (UniProt P19793).
T4 sequence (whole entry): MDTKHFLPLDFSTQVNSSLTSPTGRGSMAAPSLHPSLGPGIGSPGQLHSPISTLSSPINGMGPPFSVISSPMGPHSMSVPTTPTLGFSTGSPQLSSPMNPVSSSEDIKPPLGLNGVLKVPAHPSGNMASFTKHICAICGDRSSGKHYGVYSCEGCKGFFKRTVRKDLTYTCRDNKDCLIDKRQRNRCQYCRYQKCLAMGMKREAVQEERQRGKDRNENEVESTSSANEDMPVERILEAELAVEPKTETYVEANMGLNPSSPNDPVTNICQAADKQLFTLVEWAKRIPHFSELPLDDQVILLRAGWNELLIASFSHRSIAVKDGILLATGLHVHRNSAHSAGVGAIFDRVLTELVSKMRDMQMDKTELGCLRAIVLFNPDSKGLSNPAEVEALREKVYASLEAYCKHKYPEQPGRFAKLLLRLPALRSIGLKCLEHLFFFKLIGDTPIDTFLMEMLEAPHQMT
Kind of test: Antagonist activity against RXRalpha in TNFalpha-stimulated human PC3 cells assessed as inhibition of AKT phosphorylation at 5 and 10 uM pre-treated for 24 hrs before TNFalpha addition by Western blotting method. It is filed as cell-based. Particulars: PC-3. Background: A western blot detects proteins with antibodies after separation by electrophoresis.

The subject of test [5] is HepG2. Kind of test: Induction of apoptosis in human HepG2 cells assessed as PARP cleavage at 5 and 10 uM by immunoblotting method. The test is classed as functional, cell-based. In short, it runs like this: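 A549 or HepG2 cells were treated with compound for 24 h, with or without subsequent TNFα (20 ng/mL) for 30 min. Lysates were immunoblotted for PARP cleavage as the apoptosis marker. One of three to five similar experiments shown.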

Test [6] has as its target T4, Retinoic acid receptor RXR-alpha (Homo sapiens). The test can be described thus: Antagonist activity against RXRalpha in TNFalpha-stimulated human HepG2 cells assessed as inhibition of AKT phosphorylation at 5 and 10 uM pre-treated for 24 hrs before TNFalpha addition by Western blotting method. It is filed as cell-based. In outline:
(§1)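 A549 or HepG2 cells were exposed to compound for 24 h, then with or without TNFα (20 ng/mL) for 30 min more. Lysates were immunoblotted for AKT activation. One of three to five similar experiments shown.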

For test [7] the target is unchanged. The test can be described thus: Antagonist activity against RXRalpha in human colon cancer cells assessed as inhibition of AKT phosphorylation at 5 and 10 uM after 24 hrs by Western blotting method. The test is classed as cell-based. Particulars: Cancer cell lines.
Test [8] has the same target. The test can be described thus: Antagonist activity against RXRalpha in human HepG2 cells assessed as inhibition of AKT phosphorylation at 5 and 10 uM after 24 hrs by Western blotting method. It is filed as cell-based. In outline:
as §1

Active and inactive are the calls of the source. The calls are words filed in the database; no cut-off is given here.

`Cc1cc(=O)oc2c(/C=N/NC(=O)CSc3nc4ccccc4s3)c(O)ccc12`: the inhibition result in test [1], in test [3], in test [4], in test [6] and in test [7] was “Active” in each case. Moreover, in test [2], the inhibition result is “inactive”. The outcome in test [5] was Active. Besides, in test [8], the inhibition entry is “Dose-dependent effect”.

The record behind these values is ChEMBL document CHEMBL3352174, “Identification of a New RXRα Antagonist Targeting the Coregulator-Binding Site” (ACS Med Chem Lett, 2014).
